Measured values as given in paper PMC5609126 (ACS Chemical Neuroscience, 2017).

Tests used:
PET imaging in wild-type = type: in vivo; conditions: WT mice, PET image-derived brain and blood curves
Summary of the method: (§1)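 Male FVB-background wild-type, Mdr1a/b(−/−) and Bcrp1(−/−) mice (28.3–39.7 g) were isoflurane-anaesthetised with jugular cannulas. They got 3.6–3.8 MBq radiotracer and 60 min dynamic PET in groups of 4–6, mostly on HRRT. One tracer's Mdr1a/b(−/−) vs WT study used nanoPET/CT and PET/MR. Ellipsoid ROIs gave brain TACs (SUV) and left-ventricle blood curves. Brain-to-blood AUC ratios were calculated from the AUCs.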

[1] = Biodistribution in selected organs; type: in vivo; conditions: Wistar rats, 5, 15, 60 min after injection
Summary of the method: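 Male Wistar rats (218–244 g) got 50 ± 2 MBq radiotracer i.v. by tail vein under isoflurane (2% in O2). They stayed conscious until sacrifice, except the 5 min group. Rats were killed under isoflurane at 5, 15 or 60 min (n = 3). Heart-puncture blood, heart, lungs, liver, kidneys, bone, cerebral cortex, cerebellum and remaining brain were weighed and gamma-counted. Results were expressed as %ID/g.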

[2] = Metabolite analysis in plasma and brain tissue after tracer injection; type: in vivo; conditions: Wistar rats, mean ± SD; for parent tracer, brain: brain tissue
Summary of the method: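 Male Wistar rats (230–291 g) got radiotracer (28 ± 4 or 43 ± 24 MBq, depending on tracer) by tail vein under isoflurane and stayed conscious until sacrifice at 5, 15 or 60 min (n = 3). Heparinised plasma was run on a tC18 cartridge: the water wash was the polar metabolite fraction and the methanol eluate the nonpolar parent fraction, analysed by HPLC. Half-brains were homogenised in cold H2O/MeCN (1:1), centrifuged, and supernatants run on HPLC.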

P-gp [3] = assay: P-gp blocking study with tariquidar, PET whole brain uptake; type: in vivo; conditions: Wistar rats; for increase in brain uptake after tariquidar vs baseline scans: tariquidar 15 mg/kg i.v. 30 min before tracer, PET whole brain
BCRP = assay: PET imaging in Bcrp1; type: in vivo; conditions: Bcrp1(-/-) mice, PET image-derived brain and blood curves
Summary of the method: as §1

P-gp [4] = assay: PET imaging in Mdr1a/b; type: in vivo, mice; conditions: for brain-to-blood AUC ratios: PET image-derived brain and blood curves
Summary of the method: as §1

SMILES	brain-to-blood AUC ratios (PET imaging in wild-type)	bone uptake (defluorination) [1]	brain uptake [1]	parent tracer, brain ([2]; 15 min after injection)	parent tracer, plasma ([2]; 15 min after injection)	parent tracer, plasma ([2]; 60 min after injection)	time of highest brain uptake (P-gp [3]; PET whole brain time-activity curve, tariquidar blocking study) [min]	increase in brain uptake after tariquidar vs baseline scans (P-gp [3]) [fold]	brain-to-blood AUC ratios (BCRP)	brain-to-blood AUC ratios (P-gp [4]; Mdr1a/b(-/-) mice)	higher brain uptake in Mdr1a/b(-/-) mice compared with wild-type mice (P-gp [4]; during the first 10 min, PET whole brain) [fold]	parent tracer, brain ([2]; 5 min after injection)	parent tracer, brain ([2]; 60 min after injection)	parent tracer, plasma ([2]; 5 min after injection)	SUV plateau of brain uptake (P-gp [4]; Mdr1a/b(-/-) mice, at the end of the scan (60 min))	higher brain uptake in Mdr1a/b(-/-) mice than in wild-type mice (P-gp [4]; maximum level over 60 min scan, PET whole brain) [fold]
COc1ccc(CCN(CC[18F])CCC[C@](C#N)(c2ccc(OC)c(OC)c2)C(C)C)cc1OC [[^18F]1, (R)-5-((3,4-Dimethoxyphenethyl)(2-[^18F]fluoroethyl)amino)-2-(3,4-dimethoxyphenyl)-2-isopropylpentanenitrile]	0.52 ± 0.05	bone uptake was low and did not increase over time	low brain uptake	14 ± 2 Percentage of total radioactivity	19 ± 2 Percentage of total radioactivity	3 ± 1 Percentage of total radioactivity	5	3.6	0.88 ± 0.06	0.98 ± 0.07	1.4					
COc1ccc([C@@](C#N)(CCCNCCc2ccc(OCC[18F])c(OC)c2)C(C)C)cc1OC [[^18F]2, (R)-2-(3,4-Dimethoxyphenyl)-5-((4-(2-[^18F]fluoroethoxy)-3-methoxyphenethyl)amino)-2-isopropylpentanenitrile]	0.18 ± 0.04	low bone uptake		17 ± 7 Percentage of total radioactivity	8 ± 3 Percentage of total radioactivity	4 ± 1 Percentage of total radioactivity		2.4	0.20 ± 0.02	0.75 ± 0.14		26 ± 6 Percentage of total radioactivity	6 ± 1 Percentage of total radioactivity	20 ± 3 Percentage of total radioactivity	about 0.9 SUV	≤ 6.4
